We go through four compounds from ChEMBL document CHEMBL1938299, “Quinolinone-based agonists of S1P₁: use of a N-scan SAR strategy to optimize in vitro and in vivo activity” (Bioorg Med Chem Lett, 2012).

≈ marks a conversion by molar mass, not a printed value.

One may read the EC50 as the concentration giving half of the maximal effect. In general, solubility refers to how much of the substance goes into solution per volume. As a reminder, the Papp is the rate of passage across a membrane or cell layer, normalised by area and donor concentration. As usually defined, the efflux ratio is the permeability from basolateral to apical divided by that in the opposite direction, in the common usage. As a reminder, the clearance is the volume of plasma or blood freed of the substance per unit of time. As a reminder, the half-life is the time in which the quantity being followed falls by half. By AUC(0-t) is commonly meant exposure summed from dosing to a finite time, without extrapolation to infinity. Broadly, the AUC is the area under the concentration-time curve, a measure of exposure.

The target in data set [1] is T1, Sphingosine 1-phosphate receptor 1 (Homo sapiens, UniProt P21453). Kind of data set: Agonist activity at human S1P1 receptor expressed in human U2OS cells co-expressing eGFP assessed as receptor internalization into cytoplasm using Hoechst dye staining. It is filed as functional, cell-based.
Data set [2] in a line: Solubility of the compound in 0.010 M aqueous hydrogen chloride at pH 7.4. The class given is physicochemical. Conditions: in the assay text read “hydrogen chloride” for “hydrogen chloride at pH 7.4”. Summed up: (§1)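 Compound solubility measured separately in 0.010 M aqueous HCl, in PBS at pH 7.4, and in simulated intestinal fluid.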
Data set [3] is described as follows: Solubility of the compound in phosphate-buffered saline at pH 7.4. It is filed as physicochemical. Summed up: as §1
A short description of data set [4]: Solubility of the compound in simulated intestinal fluid at pH 7.4. The class given is physicochemical. Summed up:
as §1

Data set [5] in a line: Apparent permeability of the compound in pig LLC-PK1 cells. It is filed as ADME, cell-based, Sus scrofa. Put shortly:
(§2)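 LLC-PK1 porcine proximal tubule cell monolayers; apparent permeability (Papp) of test compound through the cells measured, along with efflux ratio.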

Data set [6] is described as follows: Efflux ratio of permeability in pig LLC-PK1 cells. The class given is ADME, cell-based, Sus scrofa. Summed up: as §2
A short description of data set [7]: Intrinsic clearance in rat liver microsomes assessed per mg of protein after 30 mins. The class given is ADME, Microsome. Conditions: read-out: CLH. Put shortly: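 Test compound incubated with rat liver microsomes for 30 min. Percent turnover measured and used to estimate intrinsic clearance.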
Data set [8] has as its system Rattus norvegicus. In words: Immunosuppressive activity in Lewis rat assessed as reduction in circulating peripheral lymphocyte count at 1 mg/kg, po after 24 hrs relative to control. Further details: scale not given: the % may be the effect or the level left. It is filed as functional. Summed up:
(§3)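 Female Lewis rats (N = 5/group) given a single oral dose (0.30, 1.0 or 3.0 mg/kg) in 20% Captisol or HPBCD, 1% HPMC, 1% Pluronic F68, pH 2.0 with MSA. At 24 h, blood lymphocytes were counted as percent of vehicle control and total plasma compound measured. Significance by ANOVA/Dunnett's test versus vehicle.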

A short description of data set [9]: Plasma concentration in Lewis rat at 1 mg/kg, po after 24 hrs. The class given is ADME, organism-based. Further details: dose 1 mg/kg, route oral. Put shortly:
as §3

The target of data set [10] is T2, Sphingosine 1-phosphate receptor 3 (Homo sapiens, UniProt Q99500). Kind of data set: Agonist activity at human S1P3 receptor expressed in CHO-K1 cells co-expressing Gq/i5 G-protein assessed as calcium mobilization by FLIPR assay. It is filed as functional, cell-based.
The nature of data set [11]: Plasma protein binding in rat. It is filed as ADME, cell-free. Conditions: read-out: PPB (converted). Summed up:
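Rat plasma protein binding measured in vitro, with bound and free compound separated by ultracentrifugation; reported as percent bound.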

A short description of data set [12]: (§4) Clearance in Sprague-Dawley rat at 1 mg/kg, iv. Further details: dose 1 mg/kg, route intravenous. Conditions: Sprague-Dawley, in vivo. It is filed as ADME, organism-based. Put shortly:
(§5)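 Single intravenous dose of 1 mg/kg in DMSO vehicle to male Sprague–Dawley rats (N = 3/group). Clearance, steady-state volume of distribution and half-life were determined from plasma levels.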

Data set [13] can be described thus: Volume of distribution at steady state in Sprague-Dawley rat at 1 mg/kg, iv. It is filed as ADME, organism-based. The arrangement: dose 1 mg/kg, route intravenous. Conditions: in vivo, read-out: Vdss. Put shortly: as §5
The nature of data set [14]: Half life in Sprague-Dawley rat at 1 mg/kg, iv. It is filed as ADME, organism-based. Further details: dose 1 mg/kg, route intravenous. As to conditions: in vivo. Put shortly:
as §5

Data set [15] is described as follows: (§6) AUC (0 to 24 hrs) in Sprague-Dawley rat at 3 mg/kg, po. Conditions: Sprague-Dawley, plasma. It is filed as ADME, organism-based, Plasma. The arrangement: time < 24 hr, dose 3 mg/kg, route oral.
Data set [16] in a line: (§7) Oral bioavailability in Sprague-Dawley rat at 3 mg/kg. It is filed as ADME, organism-based. Conditions: Sprague-Dawley, in vivo. Put shortly: (§8)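 Bioavailability in male Sprague–Dawley rats (N = 3/group), calculated from AUC0–∞ values obtained after a 1 mg/kg iv dose (DMSO vehicle) and a 3 mg/kg po dose (20% Captisol, 1% HPMC, 1% pluronic F68, pH 2.0 with MSA).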
Data set [17] is described as follows: AUC (0 to 24 hrs) in Sprague-Dawley rat at 100 mg/kg, po. The class given is ADME, organism-based. Further details: time < 24 hr, dose 100 mg/kg, route oral. Conditions: plasma.
Data set [18] is described as follows: Plasma concentration in Lewis rat at 0.3 mg/kg, po after 24 hrs. It is filed as ADME, organism-based. Further details: dose 0.3 mg/kg, route oral. Put shortly:
as §3

A short description of data set [19]: Plasma concentration in Lewis rat at 3 mg/kg, po after 24 hrs. The class given is ADME, organism-based. The arrangement: dose 3 mg/kg, route oral. Put shortly:
as §3

Data set [20] deals with Rattus norvegicus. Kind of data set: Immunosuppressive activity in po dosed Lewis rat assessed as reduction in circulating peripheral lymphocyte count after 24 hrs. It is filed as functional, organism-based. Summed up:
as §3

Data set [21] relates to Rattus norvegicus. Kind of data set: Immunosuppressive activity in Lewis rat assessed as reduction in circulating peripheral lymphocyte count at 3 mg/kg, po after 24 hrs relative to control. The class given is functional. Further details: scale not given: the % may be the effect or the level left. Summed up:
as §3

Data set [22] has as its target T1, Sphingosine 1-phosphate receptor 1. Kind of data set: Agonist activity at human S1P1 receptor expressed in human U2OS cells co-expressing eGFP assessed as receptor internalization into cytoplasm using Hoechst dye staining relative to 1-(4-(6-benzylbenzofuran-2-yl)-3- fluorobenzyl)azetidine-3-carboxylic acid. It is filed as functional, cell-based.
Data set [23] deals with Rattus norvegicus. In words: Ratio of AUC (0 to 24 hrs) at 100 mg/kg, po to AUC (0 to 24 hrs) at 3 mg/kg, po in Sprague-Dawley rat. It is filed as ADME, organism-based. Conditions: in vivo. Summed up:
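Male Sprague–Dawley rats (N = 3/group) each received a single oral dose of 3 or 100 mg/kg, in 20% Captisol, 1% HPMC, 1% Pluronic F68, adjusted to pH 2.0 with MSA.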

In data set [24] the test system is Rattus norvegicus. Described as §4. It is filed as ADME, organism-based. The arrangement: dose 1 mg/kg, route intravenous. As to conditions: in vivo. Put shortly:
as §5

The test system of data set [25] is Rattus norvegicus. The data set is described as §6. The class given is ADME, organism-based, Plasma. Further details: time < 24 hr, dose 3 mg/kg, route oral. Conditions: in vivo, 24 h.
In data set [26] the test system is Rattus norvegicus. The data set is described as §7. Conditions: in vivo. It is filed as ADME, organism-based. Put shortly: as §8
In data set [27] the target is T2, Sphingosine 1-phosphate receptor 3. Kind of data set: Agonist activity at human S1P3 receptor expressed in CHO-K1 cells co-expressing Gq/i5 G-protein assessed as calcium mobilization by FLIPR assay relative to S1P. It is filed as functional, cell-based. Put shortly: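 Ca2+ mobilization in CHO-K1 cells expressing hS1P3 and a chimeric Gq/i5 G-protein. Efficacy expressed as % relative to S1P; compounds not reaching >10% of control activity reported as greater than the highest concentration tested.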
In general terms: Calcium assays in cells follow changes in intracellular calcium, usually with a dye or a luminescent sensor.

Data set [28] relates to Rattus norvegicus. Kind of data set: Immunosuppressive activity in Lewis rat assessed as reduction in circulating peripheral lymphocyte count at 30 mg/kg, po after 24 hrs relative to control. It is filed as functional. Further details: scale not given: the % may be the effect or the level left.
Data set [29] is described as follows: Plasma concentration in Lewis rat at 30 mg/kg, po after 24 hrs. It is filed as ADME, organism-based. The arrangement: dose 30 mg/kg, route oral.

T2 sequence (Q99500 whole entry): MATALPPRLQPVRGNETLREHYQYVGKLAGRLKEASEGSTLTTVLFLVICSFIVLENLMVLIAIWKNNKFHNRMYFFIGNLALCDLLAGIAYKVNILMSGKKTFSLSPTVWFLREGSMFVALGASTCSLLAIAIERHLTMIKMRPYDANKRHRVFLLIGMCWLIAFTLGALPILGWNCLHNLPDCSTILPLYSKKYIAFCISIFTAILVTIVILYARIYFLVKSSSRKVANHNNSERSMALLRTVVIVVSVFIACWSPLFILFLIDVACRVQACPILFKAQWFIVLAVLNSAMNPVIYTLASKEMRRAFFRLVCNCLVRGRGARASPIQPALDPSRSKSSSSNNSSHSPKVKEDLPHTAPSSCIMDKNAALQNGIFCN
T1 sequence (P21453 whole entry): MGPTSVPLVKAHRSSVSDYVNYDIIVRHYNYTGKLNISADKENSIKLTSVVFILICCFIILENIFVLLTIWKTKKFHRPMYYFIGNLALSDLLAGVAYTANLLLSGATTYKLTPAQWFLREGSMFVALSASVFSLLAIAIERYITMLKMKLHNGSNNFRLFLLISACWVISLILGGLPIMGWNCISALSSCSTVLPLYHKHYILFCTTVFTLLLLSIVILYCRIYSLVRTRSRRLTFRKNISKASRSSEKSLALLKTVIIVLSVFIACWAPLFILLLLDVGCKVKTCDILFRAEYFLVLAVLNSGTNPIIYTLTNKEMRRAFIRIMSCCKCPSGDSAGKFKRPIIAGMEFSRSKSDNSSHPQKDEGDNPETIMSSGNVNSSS

With `Cn1cc(C(=O)Nc2ccc(-c3ccccc3)c(C(F)(F)F)n2)c(=O)c2cnccc21`, the EC50 was 20 nM in data set [1] and over 2500 nM in data set [10]. For the same compound, the solubility in [2] is under 1 µg/mL; in data set [3], 2.4 µg/mL (≈ 5.66 µM); in data set [4] it was 10 µg/mL (≈ 23.6 µM). Besides, the Papp in data set [5] was determined as 6.7 ×10⁻⁶ cm/s. The efflux ratio in data set [6] is 1. The microsomal CLint in data set [7] was under 14 µL/min/mg. In addition, the Activity in the data set on Rattus norvegicus [8] is -67%; with Rattus norvegicus [20] it was “Dose-dependent effect”; in the data set with Rattus norvegicus [21], -76%. In addition, the concentration at 24 h in data set [9] turned out to be 130 ng/mL; in data set [18], 47 ng/mL; in data set [19] it was 640 ng/mL. Also, the fraction unbound in data set [11] is 0.02. In data set [12], this compound showed a clearance of 2.5 mL/min/kg. In addition, in [13], the Vd is 5.1 L/kg. The half-life in data set [14] was 24 h. Besides, the AUC(0-t) at 24 h in data set [15] was found to be 12000 ng·h/mL; in data set [17] it was 130000 ng·h/mL. For the same compound, the bioavailability in data set [16] is 110%. Moreover, the Efficacy in [22] worked out at 120%. Further, the “Ratio AUC” value with Rattus norvegicus [23] was found to be 11.

`Cn1cc(C(=O)Nc2ccc(-c3ccccc3)c(C(F)(F)F)c2)c(=O)c2cnccc21`: the EC50 was 24 nM in data set [1] and over 2500 nM in data set [10]. For the same compound, the solubility in data set [2] is under 1 µg/mL; in [3], under 1 µg/mL; in data set [4] it was 4.9 µg/mL (≈ 11.6 µM). Further, the Papp in data set [5] was 5.7 ×10⁻⁶ cm/s. Further, the efflux ratio in data set [6] is 0.8. In data set [7], the microsomal CLint was under 14 µL/min/mg. Moreover, the Activity was -64% in the data set with Rattus norvegicus [8], “Dose-dependent effect” in the data set on Rattus norvegicus [20] and -64% in the data set on Rattus norvegicus [21]. Moreover, the concentration at 24 h was 350 ng/mL in data set [9], 96 ng/mL in data set [18] and 1100 ng/mL in data set [19]. The fraction unbound in [11] is 0.08. The same compound came in with a CL in the data set on Rattus norvegicus [24] of 2.67 mL/min/kg. Also, the Vd in [13] turned out to be 9.2 L/kg. The same compound gave a half-life in data set [14] of 41 h. The compound also displayed an AUC in the data set on Rattus norvegicus [25] of 5100 ng·h/mL. The F in the data set on Rattus norvegicus [26] is given as 95%. In data set [17], this compound gave an AUC(0-t) at 24 h of 31000 ng·h/mL. Further, the Efficacy in data set [22] was found to be 100%. Also, the “Ratio AUC” value in the data set with Rattus norvegicus [23] was found to be 6.

As to `Cn1cc(C(=O)Nc2ccc(-c3ccccc3)c(C(F)(F)F)c2)c(=O)c2ccccc21`, the EC50 in [1] turned out to be 70 nM; in data set [10], 1500 nM. Also, the solubility in [2] was 1.3 µg/mL (≈ 3.08 µM); in [3] it was under 1 µg/mL; in data set [4] it was 11 µg/mL (≈ 26 µM). Moreover, the Papp in data set [5] worked out at 1.2 ×10⁻⁶ cm/s. In addition, the efflux ratio in data set [6] turned out to be 0.4. Also, in data set [7], the microsomal CLint was under 14 µL/min/mg. The Activity in the data set on Rattus norvegicus [8] was -3%; with Rattus norvegicus [20] it was “Dose-dependent effect”; in the data set on Rattus norvegicus [21], -51%. Also, the figures for the concentration at 24 h in [9], in [18] and in data set [19] were 18 ng/mL, 5.5 ng/mL and 48 ng/mL, respectively. For the same compound, the fraction unbound in data set [11] is 0.03. Further, the clearance in data set [12] is 15.5 mL/min/kg. Moreover, in data set [13], the Vd came to 11 L/kg. Moreover, the half-life in data set [14] is 15 h. Besides, the AUC(0-t) at 24 h was determined as 1200 ng·h/mL in data set [15] and 5800 ng·h/mL in data set [17]. For the same compound, the bioavailability in [16] was determined as 60%. The Efficacy came out at 110% in [22] and 92% in data set [27]. Moreover, in the data set on Rattus norvegicus [23], the “Ratio AUC” value was 4.7.

Consider `FC(F)(F)c1cccc(-c2noc(-c3cc(-c4ccccc4)c(C(F)(F)F)s3)n2)c1`, for which the Activity in the data set on Rattus norvegicus [28] is given as -66%. In [29], this compound had a concentration at 24 h of 1100 ng/mL. In addition, the EC50 in [10] was over 25000 nM. Also, the Efficacy in data set [22] stood at 86%.
